Experimental data published in paper PMC5456262 (Biochemistry, 2017).
“And” between values parts separate entries of the source, which are not always exact repeats. Equal values may be shown once.

Key:
[1] = molecular target: LacY mutant 35C/245C (H35C/N245C) (Escherichia coli, UniProt P02920, H35C/N245C); assay: NPG binding to mutant 35C/245C solubilized in DDM, stopped-flow Trp151→NPG FRET
I32C LacY = I32C LacY (Escherichia coli, UniProt P02920, I32C); assay: NPG binding to control single-Cys mutant I32C, stopped-flow; conditions: Figure S3
H35C LacY = H35C LacY (Escherichia coli, UniProt P02920, H35C); assay: NPG binding to control single-Cys mutant H35C, stopped-flow; conditions: Figure S3
[2] = molecular target: LacY control mutants I32C, H35C, or N245C; assay: Galactoside; assay type: binding, Escherichia coli; conditions: range over three control mutants, presence or absence of Cu^2+
How it was run: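 Purified LacY single-Cys mutants were pretreated with CuSO4 (oxidizing) or 10 mM TCEP (reducing) for 10 min at room temperature, with stopped-flow final TCEP at 2 mM. Buffer was 50 mM NaPi pH 7.5, with 0.02% DDM for detergent-solubilized protein. Protein was preincubated 5 min with NPG at varied concentrations, then mixed by stopped-flow with 15 mM TDG. Trp151→NPG FRET was read at ex 295/em 340 nm, and single-exponential fits gave koff.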

[3] = molecular target: LacY mutant 32C/245C (I32C/N245C) reconstituted into PL (Escherichia coli, UniProt P02920, I32C/N245C); assay: biochemical; assay type: binding
WT LacY in PL = conditions: cited from earlier work
N245C LacY = N245C LacY (Escherichia coli, UniProt P02920, N245C); assay: NPG binding to control single-Cys mutant N245C, stopped-flow; conditions: Figure S3
[4] = molecular target: mutant 32C/245C LacY–Nb9065 complex in PL (Escherichia coli, UniProt P02920, I32C/N245C); assay type: binding
[5] = molecular target: LacY mutant 32C/245C (I32C/N245C) (Escherichia coli, UniProt P02920, I32C/N245C); assay: biochemical; assay type: binding
[6] = DDM, Cu^2+, directly measured NPG binding rates
[7] = Kd^app calculated = Kd(1 + kr/kf), DDM, cross-linked with Cu^2+
[8] = read-out: kon from two-step conformational selection fit

LacY mutant 32C/245C (I32C/N245C), sequence (P02920 whole entry I32C/N245C): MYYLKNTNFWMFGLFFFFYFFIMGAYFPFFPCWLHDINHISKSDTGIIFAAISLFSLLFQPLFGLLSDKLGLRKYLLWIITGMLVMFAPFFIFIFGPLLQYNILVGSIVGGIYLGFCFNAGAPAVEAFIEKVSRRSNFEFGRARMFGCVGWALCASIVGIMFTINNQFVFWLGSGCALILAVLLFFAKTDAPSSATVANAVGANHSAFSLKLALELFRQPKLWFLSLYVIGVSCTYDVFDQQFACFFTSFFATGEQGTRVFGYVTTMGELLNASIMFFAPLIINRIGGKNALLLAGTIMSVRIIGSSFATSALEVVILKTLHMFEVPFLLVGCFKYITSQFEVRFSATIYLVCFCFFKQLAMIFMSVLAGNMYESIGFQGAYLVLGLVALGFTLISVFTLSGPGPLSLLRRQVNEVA
LacY mutant 32C/245C (I32C/N245C) reconstituted into PL, sequence (P02920 whole entry I32C/N245C): as above
LacY mutant 35C/245C (H35C/N245C), sequence (P02920 whole entry H35C/N245C): as the sequence (P02920 whole entry I32C/N245C) above, with C32I, H35C counted along it
mutant 32C/245C LacY–Nb9065 complex in PL, sequence (P02920 whole entry I32C/N245C, one chain of several): as the sequence (P02920 whole entry I32C/N245C) above
N245C LacY, sequence (P02920 whole entry N245C): as the sequence (P02920 whole entry I32C/N245C) above, with C32I counted along it
I32C LacY, sequence (P02920 whole entry I32C): as the sequence (P02920 whole entry I32C/N245C) above, with C245N counted along it
H35C LacY, sequence (P02920 whole entry H35C): as the sequence (P02920 whole entry I32C/N245C) above, with C32I, H35C, C245N counted along it

O=[N+]([O-])c1ccc(O[C@H]2O[C@H](CO)[C@H](O)[C@H](O)[C@H]2O)cc1 [NPG, 4-nitrophenyl α-D-galactopyranoside]
kobs limit at high sugar concentrations [1, 6]: 40 to 50 s⁻¹ | Kd [1, 7]: 91 µM | kon [1, 8]: 700000 ± 160000 M⁻¹ s⁻¹ | kobs (sugar binding rate measured directly) (I32C LacY): 20 s⁻¹ | kobs (sugar binding rate measured directly) (H35C LacY): 33 s⁻¹ | Kd [2]: 3 to 17 µM | koff [2]: 33 to 102 s⁻¹ | Kd [3]: 7 ± 1 µM | sugar binding (NPG displacement) ([3]; PL, cross-linked in the presence of Cu^2+, 400 μM NPG): no sugar binding | kobs (NPG binding rate measured directly, independent of NPG concentration) ([3]; PL, reducing conditions (TCEP), no Nb9065): 2.2 ± 0.4 s⁻¹ and 2 s⁻¹ | koff ([3]; read-out: koff (displacement rate)): 24 ± 3 s⁻¹ | Kd (WT LacY in PL; WT LacY in PL): 11 µM | koff (WT LacY in PL; WT LacY in PL): 111 s⁻¹ | kon estimated from displacement experiments (WT LacY in PL; WT LacY reconstituted into PL): 1e+07 M⁻¹ s⁻¹ | kobs (sugar binding rate, independent of sugar concentration) (WT LacY in PL; reconstituted WT LacY): 21 s⁻¹ | kobs (sugar binding rate measured directly) (N245C LacY): 26 s⁻¹ | Kd [4]: 6 ± 2 µM | kon ([4]; read-out: kon from concentration dependence of binding rates measured directly): 3.7e+06 ± 200000 M⁻¹ s⁻¹ | kobs limit at high sugar concentrations [5, 6]: 40 to 50 s⁻¹ | koff (rate of NPG displacement by excess TDG) ([5]; DDM, cross-linked in the presence of Cu^2+): 9.1 ± 0.9 s⁻¹ | Kd [5, 7]: 68 µM | kon [5, 8]: 640000 ± 120000 M⁻¹ s⁻¹
